Laboratory results reported in PMC9053952 (RSC Advances, 2020).
Entries after “also recorded” stand apart in the source; their conditions may differ. Starred links: 1 amine or outer side, 2 acyl side, 3 side chain; linkers in the order of their positions; H or OH if unused. Non-standard residues stand in square brackets, D forms with d. Residues, ends and D or L forms follow the SMILES beside them. *: point of attachment. X2 = COc1ccc([N+]2=NC(C#N)=NN(c3ccc(-c4cn(CCCC[C@H](N[*:1])C(=O)[*:2])nn4)cc3)[B-]2(F)F)cc1; Octanoyl = CCCCCCCC(=O)*; Dap = NC[C@H](N)C(=O)O

What was measured:
[1] = Photophysical properties; format: physicochemical; conditions: in DMSO; for λabs (absorption maximum): UV-Vis spectrophotometer; for ΦF (fluorescence quantum yield): comparative method, [Ru(bpy)3][PF6]2 as relative standard
Method in brief: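 Measurements were made in DMSO. UV-Vis absorption and excitation/emission spectra were recorded. Molar extinction coefficient was taken from the slope of absorbance versus concentration over seven solutions of known concentration. Fluorescence quantum yield was determined by the comparative method against the [Ru(bpy)3][PF6]2 standard.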

[2] = target: GHSR-1a (Homo sapiens, UniProt Q92847); experiment: Radioligand competitive binding assay, GHSR-1a
Method in brief: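 Competition binding used membranes from HEK293 cells transiently transfected with GHSR-1a (50 000 cells/tube) and human [125I]-ghrelin(1–28) (15 000 cpm/tube). Test peptide was run at 10−11 to 10−5 M, with incubation for 20 min at 550 rpm. Unbound radioligand was removed and bound activity gamma-counted. Human ghrelin(1–28) served as reference. IC50 came from nonlinear regression; assays were run in triplicate.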

[3] = test system: OVCAR-8 cells stably transfected with GHSR-1a; experiment: Confocal fluorescence microscopy of OVCAR-8 cells transfected with GHSR-1a; format: cell-based; conditions: 0.1 μM, 1 h, 37 °C
Method in brief: (§1)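 OVCAR-8 cells, either stably transfected with GHSR-1a or parental, were detached with trypsin-free dissociation buffer and seeded at 50 000 cells/well on coverslips. They were cultured overnight in RPMI/10% FBS at 37 °C, 5% CO2. Test compound at 0.1 μM was added in serum-free RPMI for 1 h at 37 °C. Cells were washed three times with PBS, fixed in 4% paraformaldehyde and mounted with DAPI. Confocal settings: ex 559 nm, em 598–698 nm; 40× and 60× objectives.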

[4] = test system: parental OVCAR-8 cells; experiment: Confocal fluorescence microscopy of parental OVCAR-8 cells; format: cell-based; conditions: low expression of GHSR-1a
Method in brief: as §1

[5] = target: GRPR (Homo sapiens, UniProt P30550); experiment: Radioligand competitive binding assay, GRPR
Method in brief: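 Whole-cell competition binding used PC-3 cells (500 000/vial) grown in F-12K/10% FBS, with [125I]Tyr4-bombesin as radioligand. Test peptide was run at 10−12 to 10−6 M, shaking at 550 rpm for 1 h at 37 °C. Cells were centrifuged, the pellet washed with 50 mM Tris pH 7.4, and bound activity gamma-counted. IC50 came from nonlinear regression; assays were run in triplicate.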

[6] = test system: PC-3 cells; experiment: Confocal fluorescence microscopy of PC-3 cells; format: cell-based; conditions: 0.5 μM, 1 h, 37 °C
Method in brief: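 PC-3 cells, with native GRPR, were detached with trypsin-free dissociation buffer and seeded at 50 000 cells/well on coverslips. They were cultured overnight in F-12K/10% FBS at 37 °C, 5% CO2. Test compound at 0.5 μM was added in serum-free F-12K for 1 h at 37 °C, alone or with a 10-fold molar excess of the unlabelled parent peptide as blocker. Cells were PBS-washed three times, fixed in 4% paraformaldehyde and mounted with DAPI. Confocal settings: ex 559 nm, em 605–705 nm.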

[7] = test system: GRPR in PC-3 cells; experiment: Blocking study in PC-3 cells with parent peptide 3; format: cell-based; conditions: 0.5 μM 7, 1 h, 37 °C; 10-fold molar excess of 3

Sequence of GRPR (P30550 whole entry): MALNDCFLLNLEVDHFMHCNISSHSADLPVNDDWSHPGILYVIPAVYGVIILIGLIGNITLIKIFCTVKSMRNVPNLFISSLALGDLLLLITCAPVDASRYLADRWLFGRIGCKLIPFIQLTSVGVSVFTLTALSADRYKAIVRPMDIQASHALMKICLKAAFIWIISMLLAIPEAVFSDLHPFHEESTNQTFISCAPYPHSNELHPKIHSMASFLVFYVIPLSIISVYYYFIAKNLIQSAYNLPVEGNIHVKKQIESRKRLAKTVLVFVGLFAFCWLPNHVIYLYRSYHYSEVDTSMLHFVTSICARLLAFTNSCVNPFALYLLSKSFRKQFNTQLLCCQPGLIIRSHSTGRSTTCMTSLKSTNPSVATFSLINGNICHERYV
Sequence of GHSR-1a (Q92847 whole entry): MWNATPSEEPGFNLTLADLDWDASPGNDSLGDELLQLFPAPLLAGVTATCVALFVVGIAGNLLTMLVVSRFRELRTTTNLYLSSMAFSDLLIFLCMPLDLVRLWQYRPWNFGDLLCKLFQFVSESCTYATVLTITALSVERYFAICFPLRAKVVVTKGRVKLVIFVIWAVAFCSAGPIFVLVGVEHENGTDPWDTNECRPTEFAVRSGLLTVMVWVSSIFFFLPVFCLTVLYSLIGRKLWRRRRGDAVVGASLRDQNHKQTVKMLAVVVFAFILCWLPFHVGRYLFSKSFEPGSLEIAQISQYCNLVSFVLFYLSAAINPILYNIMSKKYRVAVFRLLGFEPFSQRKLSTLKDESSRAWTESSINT

SMILES	λem (emission maximum) [1]	λabs (absorption maximum) [1]	ΦF (fluorescence quantum yield) [1]	IC50 [2]	receptor affinity relative to parent peptide (in words) ([2]; vs parent peptide 2, GHSR-1a)	specific binding for GHSR-1a by confocal fluorescence microscopy [3]	cellular uptake (red emission) [4]	ε (molar extinction coefficient) ([1]; slope of absorbance against concentration, seven solutions)	IC50 [5]	receptor affinity relative to parent peptide (in words) ([5]; vs parent peptide 3, GRPR)	specific binding for GRPR by confocal fluorescence microscopy [6]	displacement by parent peptide 3 [7]
CCCCCCCC(=O)NC[C@H](NC(=O)[C@H](CO)NC(=O)CN)C(=O)N[C@@H](Cc1ccccc1)C(=O)N[C@@H](CC(C)C)C(=O)N[C@@H](CO)C(=O)N1CCC[C@H]1C(=O)N[C@H](C(=O)N[C@@H](CCCCn1cc(-c2ccc(N3N=C(C#N)N=[N+](c4ccc(OC)cc4)[B-]3(F)F)cc2)nn1)C(N)=O)[C@@H](C)O [Compound 5, [Dpr(octanoyl)^3,Thr^8,Lys(triazole-formazanate)^9]ghrelin(1–9)] (H-GS[Dap](Octanoyl)FLSPT[X2]-NH2; N-terminus assumed)	688 nm	560 nm	21%	89 nM	decrease in receptor affinity	specific binding of 5 for GHSR-1a	minimal uptake of 5					
CCCC[C@H](NC(=O)[C@H](Cc1ccccc1)NC(=O)[C@H](Cc1c[nH]cn1)NC(=O)CCNC(=O)[C@@H](NC(=O)[C@H](C)NC(=O)[C@H](Cc1c[nH]c2ccccc12)NC(=O)[C@H](CCC(N)=O)NC(=O)[C@@H](Cc1ccccc1)NC(=O)COCC(=O)NCCOCCOCCOCCOCCOCCOCCOCCOCCn1cc(-c2ccc([N+]3=NC(C#N)=NN(c4ccc(OC)cc4)[B-]3(F)F)cc2)nn1)C(C)C)C(N)=O [Compound 7] (HELM PEPTIDE1{[COc1ccc(N2N=C(C#N)N=[N+](c3ccc(-c4cn(CCOCCOCCOCCOCCOCCOCCOCCOCCNC(=O)COCC(=O)[*:2])nn4)cc3)[B-]2(F)F)cc1].[dF].Q.W.A.V.[bAla].H.F.[Nle].[am]}$$$$V2.0)	690 nm	555 nm	12%					31 900 M^−1 cm^−1	16.3 nM	decrease in receptor affinity	analogue 7 for GRPR was demonstrated; also recorded: specific binding of analogue 7 to GRPR	displacement of 7 by 10-fold molar excess of 3
